What was measured:
Assay type in all cases: functional
[1] = Cytotoxicity against human breast cancer cells after 48 hrs; details: Cancer cell lines; for CC50: read-out: LC50 (the source's name)
Procedure, shortened: (§1)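 NCI 60-line panel. Compounds were dissolved in DMSO and tested at five 10-fold dilutions, the highest 10^-4 M (10^-3 M where footnoted), over 48 h of incubation. The readouts were GI50, TGI and LC50 in μM, with the panel mean also given. Only compounds passing a 10^-5 M single-dose prescreen were tested; some were repeated and averaged over two experiments.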

[2] = Cytotoxicity against human CNS cancer cells after 48 hrs; details: Cancer cell lines; for CC50: read-out: LC50 (the source's name); procedure, shortened: as §1
[3] = Cytotoxicity against human leukemia cells after 48 hrs; details: for GI50 / TGI: Leukemia cell; procedure, shortened: as §1
[4] = Cytotoxicity against human ovarian cancer cells after 48 hrs; details: Cancer cell lines; procedure, shortened: as §1
[5] = Cytotoxicity against human NSCLC cells after 48 hrs; procedure, shortened: as §1
[6] = Cytotoxicity against human melanoma cells after 48 hrs; details: Melanoma cell; procedure, shortened: as §1
[7] = Cytotoxicity against human renal cancer cells after 48 hrs; details: Cancer cell lines; procedure, shortened: as §1
[8] = Cytotoxicity against human colon cancer cells after 48 hrs; details: Cancer cell lines; for CC50: read-out: LC50 (the source's name); procedure, shortened: as §1
[9] = Cytotoxicity against human prostate cancer cells after 48 hrs; details: Cancer cell lines; for CC50: read-out: LC50 (the source's name); procedure, shortened: as §1

Question: For `O=C1Nc2ccc(Cl)cc2/C1=C\c1c(Cl)n(CCCc2ccccc2)c2ccccc12`, which GI50 [1] is on record?
Answer: 2.19 µM

Question: And the TGI [1]?
Answer: 9.12 µM

Question: What about the CC50 [1] of the same compound?
Answer: 42.7 µM

Question: And the GI50 [2]?
Answer: 2.82 µM

Question: What about the TGI [2] of the same compound?
Answer: 10.2 µM

Question: What about the CC50 [2] of the same compound?
Answer: 50.1 µM

Question: And the GI50 [3]?
Answer: 2.88 µM

Question: What about the TGI [3] of the same compound?
Answer: 81.3 µM

Question: What about the GI50 [4] of the same compound?
Answer: 2.45 µM

Question: And the LC50 [4]?
Answer: 60.3 µM

Question: What about the TGI [4] of the same compound?
Answer: 23.4 µM

Question: What about the GI50 [5] of the same compound?
Answer: 2.24 µM

Question: And the LC50 [5]?
Answer: 28.8 µM

Question: What about the TGI [5] of the same compound?
Answer: 8.91 µM

Question: And the GI50 [6]?
Answer: 2.04 µM

Question: What about the LC50 [6] of the same compound?
Answer: 35.5 µM

Question: What about the TGI [6] of the same compound?
Answer: 5.75 µM

Question: And the GI50 [7]?
Answer: 1.86 µM

Question: What about the LC50 [7] of the same compound?
Answer: 17.8 µM

Question: What about the TGI [7] of the same compound?
Answer: 9.77 µM

Question: What about the GI50 [8] of the same compound?
Answer: 1.95 µM

Question: And the TGI [8]?
Answer: 5.62 µM

Question: What about the CC50 [8] of the same compound?
Answer: 19.1 µM

Question: And the GI50 [9]?
Answer: 2 µM

Question: What about the TGI [9] of the same compound?
Answer: 6.46 µM

Question: What about the CC50 [9] of the same compound?
Answer: 34.7 µM

Question: What does the source list for `COc1ccc(OC)c2c1NC(=O)/C2=C/c1c(Cl)[nH]c2ccccc12`?
Answer: GI50 [1]: 1.62 µM; TGI [1]: 12.6 µM; CC50 [1]: 64.6 µM; GI50 [2]: 2.75 µM; TGI [2]: 13.5 µM; CC50 [2]: 44.7 µM; GI50 [3]: 1.51 µM; TGI [3]: 56.2 µM; GI50 [4]: 2.51 µM; LC50 [4]: 41.7 µM; TGI [4]: 15.1 µM; GI50 [5]: 3.55 µM; LC50 [5]: 74.1 µM; TGI [5]: 22.4 µM; GI50 [6]: 3.39 µM; LC50 [6]: 46.8 µM; TGI [6]: 16.2 µM; GI50 [7]: 3.39 µM; LC50 [7]: 53.7 µM; TGI [7]: 16.2 µM; GI50 [8]: 2.24 µM; TGI [8]: 8.91 µM; CC50 [8]: 33.9 µM; GI50 [9]: 3.47 µM; TGI [9]: 19.9 µM; CC50 [9]: 51.3 µM

Question: Which results are given for `O=C1Nc2ccccc2/C1=C\c1c(Cl)n(Cc2ccccc2)c2ccccc12`?
Answer: GI50 [1]: 12.9 µM; TGI [1]: 64.6 µM; GI50 [2]: 16.6 µM; TGI [2]: 47.9 µM; CC50 [2]: 93.3 µM; LC50 (concentration giving 50% net cell kill) [3]: 75.9 µM; GI50 [3]: 3.63 µM; TGI [3]: 21.4 µM; GI50 [4]: 20.9 µM; LC50 [4]: 95.5 µM; TGI [4]: 66.1 µM; GI50 [5]: 14.8 µM; TGI [5]: 57.5 µM; GI50 [6]: 8.91 µM; LC50 [6]: 87.1 µM; TGI [6]: 32.4 µM; GI50 [7]: 20.4 µM; TGI [7]: 70.8 µM; GI50 [8]: 19.9 µM; TGI [8]: 60.3 µM; CC50 [8]: 95.5 µM; GI50 [9]: 20.4 µM; TGI [9]: 55 µM

Question: With `COc1cc2c(/C=C3/C(=O)Nc4ccc(Cl)cc43)c(Cl)n(Cc3cc(OC)c(OC)c(OC)c3)c2cc1C` as the compound, how does the GI50 [1] read?
Answer: 2.09 µM

Question: And the TGI [1]?
Answer: 5.5 µM

Question: What about the CC50 [1] of the same compound?
Answer: 22.4 µM

Question: And the GI50 [2]?
Answer: 2.34 µM

Question: What about the TGI [2] of the same compound?
Answer: 6.03 µM

Question: And the CC50 [2]?
Answer: 23.4 µM

Question: And the LC50 (concentration giving 50% net cell kill) [3]?
Answer: 15.8 µM

Question: What about the GI50 [3] of the same compound?
Answer: 1.86 µM

Question: What about the TGI [3] of the same compound?
Answer: 4.79 µM

Question: And the GI50 [4]?
Answer: 3.72 µM

Question: What about the LC50 [4] of the same compound?
Answer: 39.8 µM

Question: What about the TGI [4] of the same compound?
Answer: 13.8 µM

Question: And the GI50 [5]?
Answer: 2.29 µM

Question: What about the LC50 [5] of the same compound?
Answer: 16.2 µM

Question: What about the TGI [5] of the same compound?
Answer: 5.89 µM

Question: And the GI50 [6]?
Answer: 2.29 µM

Question: What about the LC50 [6] of the same compound?
Answer: 17.8 µM

Question: And the TGI [6]?
Answer: 5.75 µM

Question: And the GI50 [7]?
Answer: 2.95 µM

Question: What about the LC50 [7] of the same compound?
Answer: 18.6 µM

Question: And the TGI [7]?
Answer: 7.24 µM

Question: And the GI50 [8]?
Answer: 2.19 µM

Question: What about the TGI [8] of the same compound?
Answer: 5.62 µM

Question: And the CC50 [8]?
Answer: 29.5 µM

Question: And the GI50 [9]?
Answer: 1.78 µM

Question: And the TGI [9]?
Answer: 3.89 µM

Question: And the CC50 [9]?
Answer: 8.91 µM

Question: With `COc1c(/C=C2/C(=O)Nc3ccc(Cl)cc32)c2ccccc2n1-c1ccccc1` as the compound, how does the GI50 [1] read?
Answer: 4.27 µM

Question: And the TGI [1]?
Answer: 13.8 µM

Question: And the CC50 [1]?
Answer: 52.5 µM

Question: What about the GI50 [2] of the same compound?
Answer: 5.25 µM

Question: And the TGI [2]?
Answer: 19.1 µM

Question: And the CC50 [2]?
Answer: 52.5 µM

Question: And the LC50 (concentration giving 50% net cell kill) [3]?
Answer: 58.9 µM

Question: And the GI50 [3]?
Answer: 2.34 µM

Question: And the TGI [3]?
Answer: 8.91 µM

Question: What about the GI50 [4] of the same compound?
Answer: 8.51 µM

Question: What about the LC50 [4] of the same compound?
Answer: 66.1 µM

Question: And the TGI [4]?
Answer: 24 µM

Question: What about the GI50 [5] of the same compound?
Answer: 9.55 µM

Question: And the LC50 [5]?
Answer: 57.5 µM

Question: What about the TGI [5] of the same compound?
Answer: 24.6 µM

Question: And the GI50 [6]?
Answer: 5.62 µM

Question: What about the LC50 [6] of the same compound?
Answer: 51.3 µM

Question: What about the TGI [6] of the same compound?
Answer: 18.2 µM

Question: And the GI50 [7]?
Answer: 8.51 µM

Question: What about the LC50 [7] of the same compound?
Answer: 51.3 µM

Question: What about the TGI [7] of the same compound?
Answer: 21.9 µM

Question: What about the GI50 [8] of the same compound?
Answer: 6.31 µM

Question: And the TGI [8]?
Answer: 25.7 µM

Question: What about the CC50 [8] of the same compound?
Answer: 60.3 µM

Question: And the GI50 [9]?
Answer: 9.33 µM

Question: And the TGI [9]?
Answer: 24 µM

Question: And the CC50 [9]?
Answer: 60.3 µM

Question: Which GI50 [1] does the source give for `COc1c(/C=C2/C(=O)Nc3ccccc32)c2ccccc2n1-c1ccccc1` here?
Answer: 1.23 µM

Question: And the TGI [1]?
Answer: 4.47 µM

Question: What about the CC50 [1] of the same compound?
Answer: 27.5 µM

Question: And the GI50 [2]?
Answer: 2.19 µM

Question: And the TGI [2]?
Answer: 8.51 µM

Question: And the CC50 [2]?
Answer: 30.9 µM

Question: What about the LC50 (concentration giving 50% net cell kill) [3] of the same compound?
Answer: 50.1 µM

Question: And the GI50 [3]?
Answer: 0.52 µM

Question: And the TGI [3]?
Answer: 2.63 µM

Question: And the GI50 [4]?
Answer: 1.38 µM

Question: What about the LC50 [4] of the same compound?
Answer: 15.8 µM

Question: What about the TGI [4] of the same compound?
Answer: 4.07 µM

Question: And the GI50 [5]?
Answer: 2.14 µM

Question: And the LC50 [5]?
Answer: 27.5 µM

Question: And the TGI [5]?
Answer: 8.32 µM

Question: And the GI50 [6]?
Answer: 1.48 µM

Question: And the LC50 [6]?
Answer: 10.5 µM

Question: What about the TGI [6] of the same compound?
Answer: 3.98 µM

Question: And the GI50 [7]?
Answer: 1.12 µM

Question: And the LC50 [7]?
Answer: 13.2 µM

Question: And the TGI [7]?
Answer: 4.07 µM

Question: And the GI50 [8]?
Answer: 1.05 µM

Question: What about the TGI [8] of the same compound?
Answer: 3.24 µM

Question: What about the CC50 [8] of the same compound?
Answer: 7.94 µM

Question: And the GI50 [9]?
Answer: 1.12 µM

Question: And the TGI [9]?
Answer: 3.47 µM

Question: What about the CC50 [9] of the same compound?
Answer: 19.1 µM

Reference: ChEMBL document CHEMBL3232816, “Substituted E-3-(3-indolylmethylene)1,3-dihydroindol-2-ones with antiproliferative activity. Study of the effects on HL-60 leukemia cells” (2014)
